Data on 15 compounds can be found in ChEMBL document CHEMBL5226313, “Discovery of an Orally Efficacious MYC Inhibitor for Liver Cancer Using a GNMT-Based High-Throughput Screening System and Structure-Activity Relationship Analysis” (J Med Chem, 2021).

For data set [1], the target named is T1, Glycine N-methyltransferase (Homo sapiens) (UniProt Q14749).
T1 sequence (whole entry): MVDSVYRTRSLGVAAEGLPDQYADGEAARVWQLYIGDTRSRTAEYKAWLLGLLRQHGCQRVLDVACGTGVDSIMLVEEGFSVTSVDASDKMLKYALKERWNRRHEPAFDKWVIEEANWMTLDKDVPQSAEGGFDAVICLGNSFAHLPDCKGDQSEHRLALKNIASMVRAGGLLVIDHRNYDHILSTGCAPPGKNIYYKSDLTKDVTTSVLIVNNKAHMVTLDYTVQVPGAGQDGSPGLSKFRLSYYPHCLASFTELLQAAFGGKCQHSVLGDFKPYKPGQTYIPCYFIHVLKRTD
Kind of data set: Induction of GNMT in human H7GPL cells assessed as fold increase in promoter-driven luciferase reporter expression at 10 uM measured after 24 hrs by luminescence assay relative to control. The format is cell-based. Conditions: filed as activator.

Data set [2] concerns the target T1, Glycine N-methyltransferase (Homo sapiens). As to the kind of experiment: Induction of GNMT in human H7GPL cells assessed as fold increase in promoter-driven luciferase reporter expression at 2.5 uM measured after 24 hrs by luminescence assay relative to control. The format is cell-based. Conditions: filed as activator. The procedure, abridged:
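H7GPL cells (Huh7 carrying a stable lentiviral GNMT promoter–luciferase reporter, kept in 1 μg/mL puromycin) treated with compound for 24 h, then luciferase measured. Luciferase activity normalised to cell viability and expressed as fold over solvent control; means ± SD, n = 3.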

Data set [3] can be described thus: Cytotoxicity against human H7GPL cells at 10 uM measured after 72 hrs by MTS assay. The format is toxicity, cell-based. The procedure, abridged:
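H7GPL-1 cells seeded at 3 × 10³ per well overnight, then exposed to 10 μM compound for 72 h. Medium replaced with MTS/PMS reagent (20:1) and incubated 1.5 h at 37 °C in 5% CO2; absorbance read at 490 nm. Viability expressed relative to control, where 100% means no cytotoxicity.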

For data set [4], the target named is T1, Glycine N-methyltransferase (Homo sapiens). As to the kind of experiment: Induction of GNMT in human H7GPL cells assessed as fold increase in promoter-driven luciferase reporter expression measured after 24 hrs by luminescence assay relative to control. The format is cell-based. The note with it: filed as activator, dose 0.15-10 µM.
In data set [5] the test system is Huh-7. Kind of data set: Antitumor activity against human Huh-7 cells xenografted in mouse tumor model assessed as inhibition of tumor growth at 25 to 300 mg/kg, po treated for 30 days. The format is functional, organism-based. Conditions: dose 25-300 mg/kg, time 30.0 day. The method in brief:
(§1)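 Female Balb/c nude mice, 5–6 weeks old, injected subcutaneously in the right flank with 1 × 10⁶ Huh7 cells. Once tumors were palpable, animals were randomised and dosed orally every day for 30 days at 25, 100 or 300 mpk, or vehicle; sorafenib 25 mpk as reference group. Tumors measured by caliper throughout; body weight recorded during treatment.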

Data set [6] deals with Huh-7. As to the kind of experiment: Induction of GNMT mRNA expression in human Huh-7 cells at 2.5 uM measured after 24 hrs by qRT-PCR analysis. Format: functional, cell-based. The procedure, abridged:
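Huh7 cells exposed to 2.5 μM for 24 h, then RNA harvested. GNMT mRNA quantified by qRT-PCR, normalised to an internal control and expressed as fold over solvent control; means ± SD, n = 3.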

In data set [7] the test system is Huh-7. As to the kind of experiment: Induction of GNMT protein expression in human Huh-7 cells at 2.5 uM measured after 24 hrs. The format is functional, cell-based.
Data set [8] is described as follows: Toxicity in mouse xenografted with human Huh-7 cells assessed as body weight at 25 to 300 mg/kg, po treated for 30 days. The format is organism-based. The note with it: in vivo, 720 h, dose 25-300 mg/kg, time 30 day. The method in brief:
as §1

Molecules are shown by their SMILES. Calls of active or inactive are those of the source. The calls are words filed in the database; no cut-off is given here.

For the compound `O=C(NN=C(c1ccccn1)c1ccccn1)c1ccc(O)cc1O`, the fold change (FC) in data set [1] is 1.14; in data set [2] it was 4.7.
Taken in the same sequence, the figures for `O=C(N/N=C/c1ccc[nH]1)c1cc2ccccc2cc1O` were 1.56 and 1.19.
For `C/C(=N\NC(=O)c1cc2ccccc2cc1O)c1ccc[nH]1` the same measures were 1.04 and 1.22.
Turning to `O=C(NN=C(c1ccccn1)c1ccccn1)c1cc2ccccc2cc1O`, the fold change (FC) in data set [1] was determined as 5.94; in data set [2], 7.56.
For `C/C(=N\NC(=O)c1cc2ccccc2cc1O)c1ccc2ccccc2n1`, the figures for the fold change (FC) in data set [1] and in data set [2] were 0.99 and 3.31, respectively.
For the compound `O=C(N/N=C/c1ccccn1)c1ccccc1O`, the fold change (FC) in data set [1] was 0.88; in data set [2] it was 1.4.
On to `Cc1ccc(COc2ccc3ccc(=O)oc3c2)cc1`, for which the Activity entry in data set [3] is “Non-Toxic”.
As to `COc1ccc(/C(C)=N/NC(=O)c2cc3ccccc3cc2O)cc1`, the fold change (FC) in data set [1] worked out at 0.9; in data set [2], 1.2.
For the compound `c1ccc(OCc2nc3ccccc3s2)cc1` [2-(PHENOXYMETHYL)BENZOTHIAZOLE], the Activity entry in data set [3] was “Non-Toxic”.
In the case of `C/C(=N\NC(=O)c1ccccc1N)c1ccccn1`, the fold change (FC) in data set [1] turned out to be 11; in data set [2], 0.93.
`C/C(=N\NC(=O)c1cc2ccccc2cc1O)c1ccccn1`: the Activity result in data set [3] is “Non-Toxic”; in data set [4] it was “Dose-Dependent Effect”; in data set [8] it was “Non-Toxic”. The inhibition entry in data set [5] was “Active”. Besides, the outcome in data set [6] and in data set [7] was Active. In addition, in data set [2], the fold change (FC) turned out to be 6.7.
In the case of `C/C(=N\NC(=O)c1cc2ccccc2cc1O)c1ccccc1`, the fold change (FC) in data set [1] was found to be 1.37; in data set [2] it was 1.16.
For `C/C(=N\NC(=O)c1cccc(O)c1)c1ccccn1` the same measures were 6.66 and 13.3.
Consider `C/C(=N\NC(=O)c1cc2ccccc2cc1O)c1cccnc1`, for which the fold change (FC) in data set [1] is 1.15; in data set [2] it was 1.33.
For `C/C(=N\NC(=O)c1cc2ccccc2cc1O)c1ccc([N+](=O)[O-])cc1` the same measures were 0.9 and 1.01.
